ChEMBL document CHEMBL4627381, “Licochalcone A Selectively Resensitizes ABCG2-Overexpressing Multidrug-Resistant Cancer Cells to Chemotherapeutic Drugs” (J Nat Prod, 2020)
The source made the active and inactive calls. The rule behind the calls is not given here.

What was measured:
[1] = test system: NCI-H460; test: Effect on mitoxantrone-induced cytotoxicity against human H460 cells assessed as fold change in mitoxantrone IC50 at 2 uM after 72 hrs by MTT assay relative to mitoxantrone IC50; assay type: functional
How it was run: (§1)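 Parental S1 colon and H460 lung cancer cells were exposed for 72 h to a mitoxantrone or topotecan concentration series, with or without modulator at 0.5–3.0 μM, and read by MTT. Fold-reversal is IC50 without modulator divided by IC50 with modulator, taken from dose-response curves of three independent experiments.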

[2] = test system: NCI-H460; test: Effect on topotecan-induced cytotoxicity against human H460 cells assessed as fold change in topotecan IC50 at 0.5 uM after 72 hrs by MTT assay relative to topotecan IC50; assay type: functional; how it was run: as §1
[3] = target: T1, Broad substrate specificity ATP-binding cassette transporter ABCG2 (Homo sapiens, UniProt Q9UNQ0); test: Reversal of ABCG2 (unknown origin)-mediated multidrug resistance in human H460-MX20 cells assessed as fold change in mitoxantrone IC50 at 0.5 uM after 72 hrs by MTT assay relative to mitoxantrone IC50; assay type: cell-based
T1 sequence (Q9UNQ0 whole entry): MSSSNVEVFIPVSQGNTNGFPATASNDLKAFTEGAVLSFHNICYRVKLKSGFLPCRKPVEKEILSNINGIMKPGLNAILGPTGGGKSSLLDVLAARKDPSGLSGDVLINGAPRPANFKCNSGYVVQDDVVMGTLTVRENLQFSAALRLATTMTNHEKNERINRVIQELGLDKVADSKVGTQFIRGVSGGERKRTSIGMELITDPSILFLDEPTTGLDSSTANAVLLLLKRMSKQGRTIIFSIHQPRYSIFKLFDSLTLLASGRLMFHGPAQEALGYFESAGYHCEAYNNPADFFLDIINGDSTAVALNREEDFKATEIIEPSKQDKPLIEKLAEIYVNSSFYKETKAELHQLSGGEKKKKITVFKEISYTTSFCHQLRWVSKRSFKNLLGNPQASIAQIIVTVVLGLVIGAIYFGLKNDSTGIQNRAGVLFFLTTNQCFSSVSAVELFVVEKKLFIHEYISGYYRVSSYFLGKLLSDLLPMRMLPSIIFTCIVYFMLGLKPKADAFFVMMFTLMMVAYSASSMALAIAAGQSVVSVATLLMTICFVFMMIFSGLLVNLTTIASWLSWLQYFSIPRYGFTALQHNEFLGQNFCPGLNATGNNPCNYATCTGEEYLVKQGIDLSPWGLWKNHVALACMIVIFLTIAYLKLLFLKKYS
How it was run: (§2)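 Cells held drug-free 7 days, seeded at 5000 per well for 24 h, then exposed 72 h to mitoxantrone or topotecan dilutions with DMSO (≤0.5%), LCA 0.5–3.0 μM, or Ko143 1.0 μM. Viability was read by MTT. IC50 came from fitted dose-response curves of three independent experiments. Fold-reversal = IC50 without modulator divided by IC50 with modulator.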

[4] = target: ATP-dependent translocase ABCB1 (Homo sapiens, UniProt P08183); test: Modulation of human ABCB1 expressed in HEK293/MDR19 cells assessed as increase in intracellular calcein-AM accumulation at 20 uM incubated for 10 mins by FACScan flow cytometry; assay type: cell-based
How it was run: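 Cells held drug-free 7 days. 3 × 10^5 cells in IMDM with 5% FCS were loaded with calcein-AM for 10 min, with or without 20 μM LCA. Reference inhibitors were tariquidar 3 μM (ABCB1) and MK-571 25 μM (ABCC1). Calcein fluorescence (ex 485/em 535 nm) was read by flow cytometry; at least three independent experiments.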

[5] = test system: HEK293; test: Effect on Colchicine-induced cytotoxicity against HEK293 cells assessed as fold change in colchicine IC50 at 3 uM after 72 hrs by CCK8 assay relative to colchicine IC50; assay type: cell-based; details: human, hek293, 72 h
How it was run: (§3)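 Reversal assay in parental pcDNA-HEK293 and transfected HEK293 lines (ABCB1 for colchicine, ABCC1 for etoposide, ABCG2 for mitoxantrone/topotecan). Substrate drug series was given with or without nontoxic modulator (0.5, 1.0, 2.0 or 3.0 μM) for 72 h, with a CCK-8 read-out. Fold-reversal is substrate IC50 without modulator divided by IC50 with modulator. Three independent experiments.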

[6] = target: T1, Broad substrate specificity ATP-binding cassette transporter ABCG2; test: Modulation of ABCG2 (unknown origin) expressed in H460-MX20 cells assessed as increase in intracellular pheophorbide A accumulation at 20 uM incubated for 1 hr by FACScan flow cytometry; assay type: cell-based
How it was run: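 Cells held drug-free 7 days. 3 × 10^5 cells were suspended in IMDM with 5% FCS and loaded with pheophorbide A (ex 395/em 670 nm) for 1 h, with or without LCA (20 μM for single-concentration accumulation) or Ko143 3 μM as reference. Read immediately by flow cytometry. Efflux inhibition was run over a concentration range; mean ± SD of three experiments.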

[7] = test system: HEK293; test: Effect on topotecan-induced cytotoxicity against HEK293 cells assessed as fold change in topotecan IC50 at 0.5 uM after 72 hrs by CCK8 assay relative to topotecan IC50; assay type: cell-based; details: human, hek293, 72 h; how it was run: as §3
[8] = test system: NCI-H460; test: Effect on mitoxantrone-induced cytotoxicity against human H460 cells assessed as fold change in mitoxantrone IC50 at 0.5 uM after 72 hrs by MTT assay relative to mitoxantrone IC50; assay type: functional; how it was run: as §1
[9] = test system: S1-M1-80; test: Downregulation of ABCG2 expression in human S1-M1-80 cells at 0.5 to 3 uM incubated for 72 hrs by Western blot analysis; assay type: functional, cell-based
How it was run: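 S1-M1–80 and H460-MX20 cells were treated with 0.5–3.0 μM or DMSO vehicle for 72 h, then run on SDS-PAGE and immunoblotted with BXP-21 (1:15000) for ABCG2. α-Tubulin (1:100000) served as loading control, with HRP goat anti-mouse secondary. Bands were quantified as mean ± SEM of three independent experiments.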

[10] = test system: S1; test: Induction of apoptosis in human S1 cells assessed as necrotic cells at 10 uM incubated for 48 hrs by annexin V/propidium iodide staining based flow cytometry (reference value: 0.2%); assay type: functional
How it was run: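 S1 cells were exposed for 48 h to DMSO, 10 μM compound, 5 μM topotecan, or 5 μM topotecan plus 10 μM compound. They were then stained with 1.25 μg/mL annexin V–FITC and 0.1 mg/mL PI for 15 min at room temperature. 10000 cells per sample were analysed by flow cytometry; three independent experiments.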

[11] = target: T1, Broad substrate specificity ATP-binding cassette transporter ABCG2; test: Reversal of ABCG2 (unknown origin)-mediated multidrug resistance in human H460-MX20 cells assessed as fold change in topotecan IC50 at 1 uM after 72 hrs by MTT assay relative to topotecan IC50; assay type: cell-based; how it was run: as §2
[12] = test system: HEK293; test: Cytotoxicity against HEK293 cells after 72 hrs by CCK8 assay; assay type: cell-based; details: Homo sapiens, HEK293, 72 h
How it was run: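 Cells seeded at 5000/well, allowed 24 h, then exposed to a concentration series for 72 h at 37 °C in DMSO vehicle (up to 0.5% v/v). HEK293 lines were read with CCK-8 and cancer lines with MTT. IC50 was taken from fitted dose-response curves over at least three independent experiments. Lines were kept drug-free for 7 days before assay.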

ATP-dependent translocase ABCB1, sequence (P08183 whole entry): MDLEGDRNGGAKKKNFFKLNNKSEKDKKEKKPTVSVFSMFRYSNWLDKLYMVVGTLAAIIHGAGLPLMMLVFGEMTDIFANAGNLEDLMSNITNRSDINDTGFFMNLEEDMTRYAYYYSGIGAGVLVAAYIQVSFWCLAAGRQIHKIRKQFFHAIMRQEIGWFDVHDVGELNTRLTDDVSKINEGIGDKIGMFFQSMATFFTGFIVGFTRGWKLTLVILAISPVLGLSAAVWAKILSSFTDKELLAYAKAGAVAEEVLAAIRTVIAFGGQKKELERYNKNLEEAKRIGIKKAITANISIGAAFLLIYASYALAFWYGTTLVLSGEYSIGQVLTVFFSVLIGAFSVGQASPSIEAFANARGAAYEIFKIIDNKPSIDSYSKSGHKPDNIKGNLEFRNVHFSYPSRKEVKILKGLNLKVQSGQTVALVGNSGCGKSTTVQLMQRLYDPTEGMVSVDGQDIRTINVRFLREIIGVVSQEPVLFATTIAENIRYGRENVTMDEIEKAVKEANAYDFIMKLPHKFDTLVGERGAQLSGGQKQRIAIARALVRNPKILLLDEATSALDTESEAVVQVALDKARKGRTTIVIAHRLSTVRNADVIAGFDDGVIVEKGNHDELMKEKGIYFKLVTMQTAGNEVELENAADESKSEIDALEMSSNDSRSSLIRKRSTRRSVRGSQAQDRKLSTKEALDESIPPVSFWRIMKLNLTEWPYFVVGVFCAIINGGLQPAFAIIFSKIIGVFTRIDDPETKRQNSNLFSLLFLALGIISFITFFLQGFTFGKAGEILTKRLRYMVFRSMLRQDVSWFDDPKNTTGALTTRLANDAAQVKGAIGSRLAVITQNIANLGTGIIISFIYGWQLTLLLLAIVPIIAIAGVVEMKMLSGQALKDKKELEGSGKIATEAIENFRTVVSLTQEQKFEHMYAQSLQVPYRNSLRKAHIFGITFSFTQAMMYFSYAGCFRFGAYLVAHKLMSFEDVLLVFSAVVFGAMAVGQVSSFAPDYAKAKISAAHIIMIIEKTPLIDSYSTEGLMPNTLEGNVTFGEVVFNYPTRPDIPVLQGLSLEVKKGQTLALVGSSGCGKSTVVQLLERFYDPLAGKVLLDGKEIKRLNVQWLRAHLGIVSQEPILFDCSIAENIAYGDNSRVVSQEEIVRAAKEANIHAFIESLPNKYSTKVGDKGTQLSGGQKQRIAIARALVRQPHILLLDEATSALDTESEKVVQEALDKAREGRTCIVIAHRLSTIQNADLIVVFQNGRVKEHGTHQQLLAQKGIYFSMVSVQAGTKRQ

C=CC(C)(C)c1cc(/C=C/C(=O)c2ccc(O)cc2)c(OC)cc1O [LICOAGROCHACONE A]
fold change (FC) [1]: 1.1 | fold change (FC) [2]: 1.5 | fold change (FC) [3]: 2.6 | Activity [4]: Not Active | fold change (FC) [5]: 0.9 | Activity [6]: Active | fold change (FC) [7]: 0.9 | fold change (FC) [8]: 0.8 | Activity [9]: inactive | Activity [10]: 0.2% | fold change (FC) [11]: 9.2 | IC50 [12]: 10 to 50 µM
